Experiments:
[1] = Lipophilicity coefficient, logP of the compound in Tris buffer at pH 7.0 (100 mM/n-octanol); type: physicochemical
How it was run: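 Octanol/water partition measured between n-octanol and 100 mM Tris buffer, pH 7.0.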

[2] = Ratio of drug level in stomach to plasma in rat at 150 umol/kg, po measured within 10 mins by LC-MS/MS analysis; type: ADME, organism-based; settings: stomach and plasma
How it was run: (§1)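 SD rats (half male, half female, n = 6 per group) given a single oral 150 μmol/kg dose. Killed at 10 min, 30 min, 2 h or 6 h; tissues washed in saline, weighed and homogenised in acetonitrile/water 1:9 (125 mg/mL). Tissue levels compared with plasma.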

[3] = Acid dissociation constant, pKa1 of the compound over pH 1.8 to 11.0 by spectrophotometric titration method; type: physicochemical
How it was run: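 Automated spectrophotometric titration with 0.1 M KOH in 0.1 pH-unit steps. Reading accepted as stable when drift was <0.01 pH unit after a 1.5 min incubation. 10 mm path length cuvette. Spectra fitted by computer to obtain the pKa values.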

[4] = Ratio of drug level in liver to plasma in rat at 150 umol/kg, po measured within 10 mins by LC-MS/MS analysis; type: ADME, organism-based; settings: liver and plasma; how it was run: as §1
[5] = Binding affinity to Mg2+ ion assessed as affinity constant by spectrophotometric titration method
[6] = Toxicity in Sprague-Dawley rat assessed as induction of histopathological changes in bone marrow at 25 to 116 mg/kg, po dosed daily for 4 weeks during chronic 4 week toxicity test; type: organism-based; settings: in vivo, 672 h
[7] = system: Mus musculus; assay: Toxicity in mouse assessed as reduction in monocytes counts at 200 mg/kg, po dosed once daily for 2 months as 5 days per week schedule; settings: in vivo, 120 h
[8] = Toxicity in Sprague-Dawley rat assessed as induction of histopathological changes in pancreas at 25 to 116 mg/kg, po dosed daily for 4 weeks and measured after additional 4 weeks period in absence of drug; type: organism-based; settings: in vivo, 672 h
[9] = system: Mus musculus; assay: Toxicity in mouse assessed as effect on platelet population at 200 mg/kg, po dosed once daily for 2 months as 5 days per week schedule; settings: in vivo, 120 h
[10] = system: Mus musculus; assay: Toxicity in mouse assessed as reduction in erythrocyte population at 200 mg/kg, po dosed once daily for 2 months as 5 days per week schedule; settings: in vivo, 120 h
[11] = Apparent volume of distribution in Sprague-Dawley rat at 600 umol/kg, po measured up to 1440 mins by LC/MS/MS analysis; type: ADME, organism-based; settings: in vivo, 24 h
[12] = system: Rattus norvegicus; assay: Iron scavenging activity in iron-overloaded rat assessed as iron removal efficacy at 150 to 300 umol/kg, po relative to deferiprone; type: functional
How it was run: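 Male SD rats (300 g), fasted overnight, given about 1 μC 59Fe-ferritin i.v. under isoflurane; chelator by oral gavage 1 h later; doses 75, 150, 300, 600 and 1200 μmol/kg. Rats housed in metabolic cages, food returned 1 h post-dose; killed 24 h after ferritin injection. Urine, faeces, liver and gut gamma-counted. Iron removal expressed as % efficacy.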

[13] = Apparent clearance in Sprague-Dawley rat at 600 umol/kg, po measured up to 1440 mins by LC/MS/MS analysis; type: ADME, organism-based; settings: in vivo, read-out: CL(app) (converted)
[14] = Ratio of drug level in kidney to plasma in rat at 150 umol/kg, po measured within 10 mins by LC-MS/MS analysis; type: ADME, organism-based; settings: kidney and plasma; how it was run: as §1
[15] = Binding affinity to Fe2+ ion assessed as affinity constant by spectrophotometric titration method
How it was run: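 Automated spectrophotometric titration with 0.1 M KOH in 0.1 pH steps, 3 min equilibration per step, 50 mm cuvette, iron complexes at ca. 40 µM. Titrated in competition with metal hydrolysis species up to pH 12.0. Hydrolysis constants taken from critical compilations. Iron spectra fitted over 400–700 nm.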

[16] = Ratio of drug level in intestine to plasma in rat at 150 umol/kg, po measured within 10 mins by LC-MS/MS analysis; type: ADME, organism-based; settings: intestine and plasma; how it was run: as §1
[17] = Toxicity in iron-overloaded rat assessed as drug tolerability at 75 to 1200 umol/kg, po; settings: in vivo
[18] = biological target: T1, Cytochrome P450 2B6 (Homo sapiens, UniProt P20813); assay: Inhibition of CYP2B6 in human liver microsomes; type: ADME
T1 sequence (P20813 whole entry): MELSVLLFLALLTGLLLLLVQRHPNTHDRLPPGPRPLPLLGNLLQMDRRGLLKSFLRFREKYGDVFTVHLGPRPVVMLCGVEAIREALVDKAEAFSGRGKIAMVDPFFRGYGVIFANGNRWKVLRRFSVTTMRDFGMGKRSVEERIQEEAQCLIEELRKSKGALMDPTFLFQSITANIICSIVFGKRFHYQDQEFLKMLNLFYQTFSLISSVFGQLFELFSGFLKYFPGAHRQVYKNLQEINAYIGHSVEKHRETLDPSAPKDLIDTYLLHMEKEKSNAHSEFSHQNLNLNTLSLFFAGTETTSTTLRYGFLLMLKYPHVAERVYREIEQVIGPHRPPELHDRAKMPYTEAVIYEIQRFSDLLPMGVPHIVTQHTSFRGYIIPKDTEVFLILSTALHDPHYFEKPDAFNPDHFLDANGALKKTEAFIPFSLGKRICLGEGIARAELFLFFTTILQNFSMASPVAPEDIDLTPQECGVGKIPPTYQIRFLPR

[19] = Drug metabolism in rat liver microsomes assessed as oxidative metabolism incubated for 1 hr relative to deferiprone; type: ADME, Microsome
[20] = Toxicity in iron-overloaded rat assessed as induction of mortality at 75 to 1200 umol/kg, po; settings: in vivo
[21] = biological target: Cytochrome P450 2D6 (Homo sapiens, UniProt P10635); assay: Inhibition of CYP2D6 in human liver microsomes; type: ADME
Chain of Cytochrome P450 2D6 (P10635 whole entry): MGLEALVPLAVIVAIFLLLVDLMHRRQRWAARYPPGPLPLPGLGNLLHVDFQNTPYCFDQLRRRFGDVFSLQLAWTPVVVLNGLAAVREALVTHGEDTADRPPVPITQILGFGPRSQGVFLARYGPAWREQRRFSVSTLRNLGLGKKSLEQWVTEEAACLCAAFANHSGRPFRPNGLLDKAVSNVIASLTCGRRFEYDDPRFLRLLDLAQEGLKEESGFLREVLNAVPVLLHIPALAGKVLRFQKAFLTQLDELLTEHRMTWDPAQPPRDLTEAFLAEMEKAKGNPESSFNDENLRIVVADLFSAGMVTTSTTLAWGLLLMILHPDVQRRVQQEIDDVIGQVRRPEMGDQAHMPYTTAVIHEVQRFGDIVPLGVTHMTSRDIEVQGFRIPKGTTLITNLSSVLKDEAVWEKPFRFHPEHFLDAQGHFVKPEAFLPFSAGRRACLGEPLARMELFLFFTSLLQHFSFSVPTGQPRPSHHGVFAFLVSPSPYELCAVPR

[22] = Genotoxicity in Salmonella typhimurium by Ames test; type: toxicity; settings: salmonella enterica subsp. enterica serovar typhimurium
[23] = system: Rattus norvegicus; assay: Iron scavenging activity in 59Fe-ferritin-loaded rat assessed as iron mobilization level at 150 to 450 umol/kg, po dosed 1 hr after 59Fe-ferritin injection and measured 24 hrs after 59Fe-ferritin injection by gamma counting method relative to control; type: functional, organism-based
How it was run: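 Male SD rats, 300 g, fasted overnight, given about 1 μC 59Fe-ferritin i.v. under isoflurane. Chelator gavaged 1 h later, then rats housed in metabolic cages; food returned 1 h after dosing. Killed 24 h after 59Fe-ferritin. Urine, faeces, liver and gut gamma-counted. 8 rats per condition.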

[24] = Toxicity in Sprague-Dawley rat assessed as induction of histopathological changes in bone marrow at 25 to 116 mg/kg, po dosed daily for 4 weeks and measured after additional 4 weeks period in absence of drug; type: organism-based; settings: in vivo, 672 h
[25] = Binding affinity to Ni2+ ion assessed as pM value by spectrophotometric titration method
[26] = AUC (0 to infinity) in Sprague-Dawley rat at 600 umol/kg, po measured up to 1440 mins by LC/MS/MS analysis; type: ADME, organism-based; parameters: dose 600 umol/kg, time infinity, route oral; settings: in vivo, 24 h
[27] = Cmax in Sprague-Dawley rat at 75 umol/kg, po measured up to 1440 mins by LC/MS/MS analysis; type: ADME, organism-based; parameters: dose 75 umol/kg, route oral; settings: in vivo

Cc1c(O)c(O)cc[n+]1[C@@H](CO)Cc1ccccc1.[Cl-] gave a logD [1] of 0.62, a Kp at 10 min [2] of 3.3 to 8.8 and a pKa [3] of 3.26. For the same molecule, the Kp at 10 min [4] was 3.3 to 8.8, the log K [5] was 9.12 and the Activity [6] was “Toxic”. The Activity [7] was “Non-Toxic”, the Activity [8] was “Non-Toxic” and the Activity [9] was “Non-Toxic”. For the same molecule, the Activity [10] was “Non-Toxic”, the Vz [11] was 4.29 L/kg and the “fold change (FC)” value [12] was 3.1 - 3.8. It also gave a CL/F [13] of 15.2 mL/min/kg, a Kp at 10 min [14] of 3.3 to 8.8 and a K [15] of 6.22 pM. The log K [15] was 7.32, the Kp at 10 min [16] was 3.3 to 8.8 and the Activity [17] was “Non-Toxic”. The IC50 [18] was > 200 µM, the Drug metabolism [19] was “Metabolite_Detected” and the Activity [20] was “Non-Toxic”. For the same molecule, the IC50 [21] was > 200 µM, the Activity [22] was “Non-Toxic” and the Activity [23] was “Dose-dependent effect”. For the same molecule, the Activity [24] was “Non-Toxic”, the pM [25] was 6.17 and the AUC [26] was 181 µg·h/mL. It also gave a Cmax [27] of 8670 ng/mL.

Source: ChEMBL document CHEMBL4376902, “CN128: A New Orally Active Hydroxypyridinone Iron Chelator” (J Med Chem, 2020)
